Results on 1 compound are retold here after article PMC8324497 (Cell Reports Medicine, 2021).

In assay [1] the test system is panel of 23 solid tumor cell lines. Description: Antiproliferative activity in a panel of 23 solid tumor cell lines. The format is cell-based. The note with it: Homo sapiens. An outline of the steps: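 Adherent solid-tumour cells were seeded at 5,000 cells/well and allowed to attach for 16–24 h at 37°C, 5% CO2. They were exposed to the test compound at 0.0005–10 μM (3-fold serial dilutions) for 72 h. Alamar Blue was added (1X final) for 1–3 h and fluorescence read at 540 nm excitation, 590 nm emission. IC50 came from a sigmoidal variable-slope fit.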

A further assay has as its system A549. The experiment in a line: Cell proliferation assay. The format is cell-based. The note with it: Homo sapiens, A549, 72 h.
Assay [2] concerns Rb phosphorylation on serine 795 and serine 608 in HCT116. Description: Western blot of off-target kinase substrates. The format is cell-based, human. Conditions: in cells (Figure S1C) and tumors (Figure S1D). An outline of the steps:
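Lysates from treated cells, or from subcutaneous xenograft tumors harvested at study end in female athymic nude mice (HCT116 model dosed with free-base form). 30 μg protein denatured in Laemmli buffer with 10% DTT, 95°C for 5 min. Run on 4–15% or 4–12% gels and transferred 7 min to PVDF or nitrocellulose. Primary antibody overnight in 5% BSA/PBS, then IRDye or HRP secondary 1 h at room temperature.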

The next assay deals with NCI-H460. Description: Cell proliferation assay. Conditions: Homo sapiens, NCI-H460, 72 h. The format is cell-based.

SMILES strings stand for the structures. Read-outs that look alike come from different tables or passages of the source. Where only a bound is given, the exact number is not on record here.

Turning to `Cc1cnc(NC2CCOCC2)nc1-n1cnc(C(=O)NC(CN)c2cc(F)cc(Cl)c2)c1` (stereo not drawn) [ASN007, N-(2-amino-1-(3-chloro-5-fluorophenyl)ethyl)-1-(5-methyl-2-((tetrahydro-2H-pyran-4-yl)amino)pyrimidin-4-yl)-1H-imidazole-4-carboxamide], the IC50 in assay [1] (read-out: IC50 range) is 13 to 100 nM; in assay [1] (read-out: IC50 values), over 10000 nM; in assay [1] (read-out: median IC50), 37 nM; with A549, 53 nM; in the assay on NCI-H460, 296 nM. Besides, the “mechanistic inhibition of CDK2, CDK4, GSK3, or PRDK1” value in assay [2] was “no evidence of the mechanistic inhibition”.
